Reference: ChEMBL document CHEMBL4689842, “EUbOPEN Chemogenomics Library wave 1” (2021)

Test system: Fibroblast
Assay: Multiplex assay against human fibroblast
Assay type: toxicity, cell-based
Outline: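 Cells were classed with CellPathfinder machine-learning gating, first as Hoechst high-intensity objects or normal cells, then (normal cells) as healthy, pyknosed or fragmented nuclei, and finally (pyknosed cells) as mitotic or apoptotic. Staining of live cells at seeding used Hoechst33342, BioTracker Green Microtubule Cytoskeleton Dye, MitoTracker Red and Annexin V Alexa Fluor 680, with imaging on a CQ1 microscope at 37°C and 5% CO2 after compound addition. Tubulin, mitochondrial-mass and membrane-permeability phenotypes are per cents of healthy-nucleus cells.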

[1] = 12 h, 1 µM, compound concentration 1 uM, replicate 1
[2] = 12 h, 1 µM, compound concentration 1 uM, replicate 2
[3] = 12 h, 10 µM, compound concentration 10 uM, replicate 1
[4] = 12 h, 10 µM, compound concentration 10 uM, replicate 2
[5] = 24 h, 1 µM, compound concentration 1 uM, replicate 1
[6] = 24 h, 1 µM, compound concentration 1 uM, replicate 2
[7] = 24 h, 10 µM, compound concentration 10 uM, replicate 1
[8] = 24 h, 10 µM, compound concentration 10 uM, replicate 2
[9] = 48 h, 1 µM, compound concentration 1 uM, replicate 1
[10] = 48 h, 1 µM, compound concentration 1 uM, replicate 2
[11] = 48 h, 10 µM, compound concentration 10 uM, replicate 1
[12] = 48 h, 10 µM, compound concentration 10 uM, replicate 2

Cc1ccc2c(c1)c1c(n2CCc2ccc(C)nc2)CCN(C)C1 [LATREPIRDINE]
Population Apoptotic (%) [1]: 60% | Population Fragmented Nuclei (%) [1]: 26% | Population Healthy Nuclei (%) [1]: 55% | Population Hoechst High Intensity Objects (%) [1]: 15% | Population Membrane Permeable-Phenotype (%) [1]: 18% | Population Mitochondria Different-Phenotype (%) [1]: 18% | Population Mitotic Cells (%) [1]: 40% | Population Normal (%) [1]: 84% | Population Pyknosed Nuclei (%) [1]: 18% | Population Tubulin-Different-Phenotype (%) [1]: 59% | Total Cell Count [1]: 127 | Population Apoptotic (%) [2]: 100% | Population Fragmented Nuclei (%) [2]: 27% | Population Healthy Nuclei (%) [2]: 67% | Population Hoechst High Intensity Objects (%) [2]: 16% | Population Membrane Permeable-Phenotype (%) [2]: 5% | Population Mitochondria Different-Phenotype (%) [2]: 27% | Population Mitotic Cells (%) [2]: 0% | Population Normal (%) [2]: 83% | Population Pyknosed Nuclei (%) [2]: 4% | Population Tubulin-Different-Phenotype (%) [2]: 27% | Total Cell Count [2]: 61 | Population Apoptotic (%) [3]: 55% | Population Fragmented Nuclei (%) [3]: 29% | Population Healthy Nuclei (%) [3]: 47% | Population Hoechst High Intensity Objects (%) [3]: 15% | Population Membrane Permeable-Phenotype (%) [3]: 3% | Population Mitochondria Different-Phenotype (%) [3]: 30% | Population Mitotic Cells (%) [3]: 44% | Population Normal (%) [3]: 84% | Population Pyknosed Nuclei (%) [3]: 23% | Population Tubulin-Different-Phenotype (%) [3]: 88% | Total Cell Count [3]: 148 | Population Apoptotic (%) [4]: 88% | Population Fragmented Nuclei (%) [4]: 7% | Population Healthy Nuclei (%) [4]: 65% | Population Hoechst High Intensity Objects (%) [4]: 8% | Population Membrane Permeable-Phenotype (%) [4]: 42% | Population Mitochondria Different-Phenotype (%) [4]: 100% | Population Mitotic Cells (%) [4]: 11% | Population Normal (%) [4]: 91% | Population Pyknosed Nuclei (%) [4]: 26% | Population Tubulin-Different-Phenotype (%) [4]: 100% | Total Cell Count [4]: 103 | Population Apoptotic (%) [5]: 60% | Population Fragmented Nuclei (%) [5]: 27% | Population Healthy Nuclei (%) [5]: 59% | Population Hoechst High Intensity Objects (%) [5]: 16% | Population Membrane Permeable-Phenotype (%) [5]: 22% | Population Mitochondria Different-Phenotype (%) [5]: 14% | Population Mitotic Cells (%) [5]: 40% | Population Normal (%) [5]: 83% | Population Pyknosed Nuclei (%) [5]: 12% | Population Tubulin-Different-Phenotype (%) [5]: 61% | Total Cell Count [5]: 140 | Population Apoptotic (%) [6]: 55% | Population Fragmented Nuclei (%) [6]: 23% | Population Healthy Nuclei (%) [6]: 67% | Population Hoechst High Intensity Objects (%) [6]: 13% | Population Membrane Permeable-Phenotype (%) [6]: 10% | Population Mitochondria Different-Phenotype (%) [6]: 27% | Population Mitotic Cells (%) [6]: 44% | Population Normal (%) [6]: 86% | Population Pyknosed Nuclei (%) [6]: 8% | Population Tubulin-Different-Phenotype (%) [6]: 14% | Total Cell Count [6]: 74 | Population Apoptotic (%) [7]: 55% | Population Fragmented Nuclei (%) [7]: 33% | Population Healthy Nuclei (%) [7]: 51% | Population Hoechst High Intensity Objects (%) [7]: 28% | Population Membrane Permeable-Phenotype (%) [7]: 10% | Population Mitochondria Different-Phenotype (%) [7]: 37% | Population Mitotic Cells (%) [7]: 45% | Population Normal (%) [7]: 71% | Population Pyknosed Nuclei (%) [7]: 14% | Population Tubulin-Different-Phenotype (%) [7]: 82% | Total Cell Count [7]: 189 | Population Apoptotic (%) [8]: 76% | Population Fragmented Nuclei (%) [8]: 4% | Population Healthy Nuclei (%) [8]: 56% | Population Hoechst High Intensity Objects (%) [8]: 4% | Population Membrane Permeable-Phenotype (%) [8]: 56% | Population Mitochondria Different-Phenotype (%) [8]: 100% | Population Mitotic Cells (%) [8]: 24% | Population Normal (%) [8]: 95% | Population Pyknosed Nuclei (%) [8]: 38% | Population Tubulin-Different-Phenotype (%) [8]: 100% | Total Cell Count [8]: 119 | Population Apoptotic (%) [9]: 88% | Population Fragmented Nuclei (%) [9]: 36% | Population Healthy Nuclei (%) [9]: 55% | Population Hoechst High Intensity Objects (%) [9]: 23% | Population Membrane Permeable-Phenotype (%) [9]: 13% | Population Mitotic Cells (%) [9]: 11% | Population Normal (%) [9]: 76% | Population Pyknosed Nuclei (%) [9]: 8% | Population Tubulin-Different-Phenotype (%) [9]: 42% | Total Cell Count [9]: 140 | Population Apoptotic (%) [10]: 100% | Population Fragmented Nuclei (%) [10]: 53% | Population Healthy Nuclei (%) [10]: 43% | Population Hoechst High Intensity Objects (%) [10]: 44% | Population Membrane Permeable-Phenotype (%) [10]: 22% | Population Mitochondria Different-Phenotype (%) [10]: 6% | Population Mitotic Cells (%) [10]: 0% | Population Normal (%) [10]: 55% | Population Pyknosed Nuclei (%) [10]: 3% | Population Tubulin-Different-Phenotype (%) [10]: 56% | Total Cell Count [10]: 206 | Population Fragmented Nuclei (%) [11]: 40% | Population Healthy Nuclei (%) [11]: 56% | Population Hoechst High Intensity Objects (%) [11]: 31% | Population Membrane Permeable-Phenotype (%) [11]: 7% | Population Mitochondria Different-Phenotype (%) [11]: 21% | Population Normal (%) [11]: 68% | Population Pyknosed Nuclei (%) [11]: 3% | Population Tubulin-Different-Phenotype (%) [11]: 80% | Total Cell Count [11]: 208 | Population Apoptotic (%) [12]: 100% | Population Fragmented Nuclei (%) [12]: 34% | Population Healthy Nuclei (%) [12]: 64% | Population Hoechst High Intensity Objects (%) [12]: 25% | Population Membrane Permeable-Phenotype (%) [12]: 14% | Population Mitochondria Different-Phenotype (%) [12]: 9% | Population Mitotic Cells (%) [12]: 0% | Population Normal (%) [12]: 74% | Population Pyknosed Nuclei (%) [12]: 2% | Population Tubulin-Different-Phenotype (%) [12]: 79% | Total Cell Count [12]: 134
